# ChEMBL document CHEMBL3393048, “Discovery of potent cytotoxic ortho-aryl chalcones as new scaffold targeting tubulin and mitosis with affinity-based fluorescence” (J Med Chem, 2014)
# The source made the active and inactive calls. The rule behind the calls is not given here.
# Key:
# [1] = tested on: A549; assay: Induction of apoptosis in human A549 cells assessed as viable cells at 1 uM after 48 hrs by Annexin V-FITC/propidium iodide staining-based flow cytometry (reference value: 99.37%); assay type: functional; settings: A549, 48 h, read-out: Activity
# [2] = tested on: A2780; assay: Antiproliferative activity against taxol-resistant human A2780 cells after 48 hrs by SRB method; assay type: functional, cell-based; settings: A2780, 48 h
# How it was run: (§1)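 SRB assay. Cells in DMEM high glucose with 10% FBS were seeded at 5000/well and grown 24 h; a day-0 plate was fixed at that point. Compounds were added in triplicate for 48 h. IC50 came from nonlinear regression of dose–response curves from at least two independent experiments.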
# [3] = tested on: A549; assay: Induction of apoptosis in human A549 cells assessed as early apoptotic cells at 1 uM after 48 hrs by Annexin V-FITC/propidium iodide staining-based flow cytometry (reference value: 0.47%); assay type: functional
# [4] = Antiproliferative activity against vincristine-resistant human HCT8 cells after 48 hrs by SRB method; assay type: functional, cell-based; settings: HCT-8, 48 h
# How it was run: as §1, with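 “h. Cells were fixed with TCA at 4 °C for 1 h, stained with 0.4% SRB, and the dye was solubilized in 10 mM Tris pH 10.4. OD was read at 515 nm with day-0 OD subtracted.” for “h.”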
# [5] = tested on: A549; assay: Antiproliferative activity against cis-platinum-resistant human A549 cells after 48 hrs by SRB method; assay type: functional, cell-based; settings: A549, 48 h
# How it was run: as §1, with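 “h. Cells were fixed with TCA at 4 °C for 1 h, stained with 0.4% SRB, and the dye was solubilized in 10 mM Tris pH 10.4. OD was read at 515 nm with day-0 OD subtracted.” for “h.”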
# [6] = tested on: A549; assay: Induction of apoptosis in human A549 cells assessed as total apoptotic cells at 0.75 uM after 48 hrs by Annexin V-FITC/propidium iodide staining-based flow cytometry; assay type: functional
# [7] = tested on: MCF7; assay: Antiproliferative activity against doxorubicin-resistant human MCF7 cells after 48 hrs by SRB method; assay type: functional, cell-based; settings: MCF7, 48 h; how it was run: as §1
# [8] = tested on: A549; assay: Induction of apoptosis in human A549 cells assessed as early apoptotic cells at 0.5 uM after 48 hrs by Annexin V-FITC/propidium iodide staining-based flow cytometry (reference value: 0.47%); assay type: functional
# [9] = tested on: A2780; assay: Antiproliferative activity against human A2780 cells after 48 hrs by SRB method; assay type: functional, cell-based; settings: A2780, 48 h; how it was run: as §1
# [10] = target: Tubulin; assay: Inhibition of tubulin polymerization (unknown origin) by DAPI staining-based fluorescence microscopy; assay type: protein-complex assay, Homo sapiens
# How it was run: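 Purified tubulin (99% pure; 20 μM as supplied) mixed with compound in general tubulin buffer (80 mM PIPES pH 6.9, 2.0 mM MgCl₂, 0.5 mM EGTA) with 1 mM GTP, 20% glycerol and DAPI reporter. Polymerization tracked kinetically at 37 °C as fluorescence rise (ex 360, em 450 nm). Duplicate wells per concentration. IC50 from at least two independent experiments.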
# [11] = Antiproliferative activity against human CNE2 cells after 48 hrs by SRB method; assay type: functional, cell-based; settings: CNE-2, 48 h; how it was run: as §1
# [12] = tested on: A549; assay: Cell cycle arrest in human A549 cells assessed as accumulation at G2/M phase at 62.5 nM after 24 hrs by Hoechst 33342 staining-based ArrayScanVTI analysis; assay type: functional
# How it was run: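 A549 cells were seeded at 5000/well, cultured overnight, then treated 24 h over a 7.81–250 concentration series. Cells were fixed in prewarmed paraformaldehyde 10 min, permeabilized with Triton X-100, and nuclei stained with Hoechst 33342. Imaging was by ArrayScan VTI high-content analysis. Phase percentage = cells within a gated fluorescence intensity / total cells counted.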
# [13] = tested on: A549; assay: Drug resistance index, ratio of IC50 for cis-platinum-resistant human A549 cells to IC50 for human A549 cells; assay type: functional
# How it was run: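 Drug resistance index = IC50 in the resistant line / IC50 in its parental line. […] Pairs: A549/CDDP vs A549, MCF-7/DOX vs MCF-7, A2780/TAX vs A2780, HCT-8/VCT vs HCT-8.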
smiles,measurement,setting,value
CN(C)c1ccc(/C=C/C(=O)c2ccccc2-c2ccc(F)cc2)cc1,viability at 1 µM,[1],8.21%
same,IC50,[2],0.049 µM
same,Activity,[3],41.02%
same,IC50,[4],0.096 µM
same,IC50,[5],0.11 µM
same,Activity,[6],82.06%
same,IC50,[7],0.045 µM
same,Activity,[8],33.86%
same,IC50,[9],0.094 µM
same,IC50,[10],3.6 µM
same,IC50,[11],0.03 µM
same,Activity,[12],Active
same,Ratio IC50,[13],1.6
